Experimental data from ChEMBL document CHEMBL5055647, “Identification and Biological Activity of NFAT-133 Congeners from Streptomyces pactum” (J Nat Prod, 2021).
Calls of active or inactive are those of the source. No cut-off for these calls is given here.

What was measured:
[1] = tested on: Staphylococcus aureus; assay: Antibacterial activity against Staphylococcus aureus ATCC 12600 by Whatman paper based disk diffusion assay; format: functional, organism-based
In short: (§1)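 Test strains grown overnight in LB at 30 °C, 200 rpm; 100 μL culture mixed into 10 mL warm 0.7% LB soft agar and plated. Paper disks loaded with 10 μL of 10 mM compound solution, plates incubated at 37 °C; activity judged by presence and diameter of inhibition zone. Ampicillin (2 mg/mL) positive control.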

[2] = tested on: Bacillus subtilis; assay: Antibacterial activity against Bacillus subtilis ATCC 6051 by Whatman paper based disk diffusion assay; format: functional, organism-based; in short: as §1
[3] = tested on: Escherichia coli; assay: Antibacterial activity against Escherichia coli ATCC 11775 by Whatman paper based disk diffusion assay; format: functional, organism-based; in short: as §1
[4] = tested on: Pseudomonas aeruginosa; assay: Antibacterial activity against Pseudomonas aeruginosa ATCC 9721 by Whatman paper based disk diffusion assay; format: functional, organism-based; in short: as §1
[5] = tested on: RAW264.7; assay: Cytotoxicity against mouse RAW264.7 cells up to 50 uM by MTT assay; format: cell-based; details: raw264.7, 50 µM
In short: (§2)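 Cells kept in high-glucose DMEM with 10% heat-inactivated FBS, streptomycin, amphotericin B, 37 °C, 5% CO2; exponential-phase cells seeded ~1.0 × 10^4/well, grown 12 h, then exposed to serial dilutions of compound; medium-only controls. Viability by MTT, absorbance 490 nm.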

[6] = tested on: HeLa; assay: Cytotoxicity against human HeLa cells up to 50 uM by MTT assay; format: functional, cell-based; in short: as §2
[7] = tested on: NCI-H460; assay: Cytotoxicity against human NCI-H460 cells up to 50 uM by MTT assay; format: functional, cell-based; in short: as §2
[8] = tested on: MCF7; assay: Cytotoxicity against human MCF7 cells up to 50 uM by MTT assay; format: functional, cell-based; in short: as §2
[9] = tested on: RAW264.7; assay: Inhibition of LPS-induced NO production in mouse RAW264.7 cells preincubated for 1 hr followed by LPS stimulation measured after 24 hrs by Griess reagent based assay; format: functional, cell-based; details: time 25.0 hrs
In short: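 Murine macrophages seeded ~1 × 10^4/well, grown 12 h, pretreated with compound 1 h, then LPS 25 ng/mL added for 24 h. Supernatant nitrite measured by Griess reagent (1:1, 37 °C, 15 min, dark), absorbance 520 nm, quantified against 0–100 μM sodium nitrite standards; mean ± SD of independent experiments, t-test, p < 0.05.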

Which Activity [1] does the source give for CC(=O)[C@@H](C)[C@H](O)[C@@H](C)c1ccc(C)cc1/C=C/CO here?
The Activity was “inactive”.

And the Activity [2]?
Its Activity is “inactive”.

What about the Activity [3] of the same compound?
Its Activity is “inactive”.

And the Activity [4]?
Its Activity is “inactive”.

And the Activity [5]?
Its Activity is “Non-Toxic”.

What about the Activity [6] of the same compound?
Its Activity is “inactive”.

What about the Activity [7] of the same compound?
Its Activity is “inactive”.

And the Activity [8]?
Its Activity is “inactive”.

What about the inhibition [9] of the same compound?
The inhibition was “Dose-dependent effect”.

For C=C[C@H](O)c1cc(C)ccc1[C@H](C)[C@@H](O)[C@H](C)C(C)=O, which Activity [1] is on record?
The Activity was “inactive”.

And the Activity [2]?
Its Activity is “inactive”.

What about the Activity [3] of the same compound?
The Activity was “inactive”.

And the Activity [4]?
Its Activity is “inactive”.

What about the Activity [5] of the same compound?
Its Activity is “Non-Toxic”.

And the Activity [6]?
Its Activity is “inactive”.

And the Activity [7]?
The Activity was “inactive”.

What about the Activity [8] of the same compound?
Its Activity is “inactive”.

And the inhibition [9]?
The inhibition was “Dose-dependent effect”.

Which results are given for CC(=O)[C@@H](C)[C@@H]1O[C@H](CCO)c2cc(C)ccc2[C@@H]1C?
Activity [1]: inactive; Activity [2]: inactive; Activity [3]: inactive; Activity [4]: inactive; Activity [5]: Non-Toxic; Activity [6]: inactive; Activity [7]: inactive; Activity [8]: inactive; inhibition [9]: Dose-dependent effect

For CC(=O)[C@@H](C)[C@@H]1O[C@@H](CCO)c2cc(C)ccc2[C@@H]1C, which Activity [1] is on record?
Its Activity is “inactive”.

What about the Activity [2] of the same compound?
Its Activity is “inactive”.

What about the Activity [3] of the same compound?
Its Activity is “inactive”.

What about the Activity [4] of the same compound?
Its Activity is “inactive”.

What about the Activity [5] of the same compound?
The Activity was “Non-Toxic”.

What about the Activity [6] of the same compound?
Its Activity is “inactive”.

And the Activity [7]?
Its Activity is “inactive”.

What about the Activity [8] of the same compound?
The Activity was “inactive”.

What about the inhibition [9] of the same compound?
The inhibition was “Dose-dependent effect”.
